Activity calls are given as the source filed them. No cut-off for these calls is given here. Starred links: 1 amine or outer side, 2 acyl side, 3 side chain; linkers in the order of their positions; H or OH if unused. Positions of bridges follow the written chain, without caps; N, C: chain ends. Non-standard residues stand in square brackets, D forms with d. Residues, ends and D or L forms follow the SMILES beside them. Phe(Nα-(CH2)3CO) = O=C([C@H](Cc1ccccc1)N(CCCC(=O)[*:3])[*:1])[*:2]; N(2-aminoethyl)Phe = O=C([C@H](Cc1ccccc1)N(CCN[*:3])[*:1])[*:2]
Legend:
[1] = target: Somatostatin receptor type 1 (Homo sapiens, UniProt P30872); test: Displacement of [125I]-[Leu8, DTrp22, Tyr25]-somatostatin-28 from human recombinant sst1 receptor expressed in chinese hamster CCL39 cells; type: cell-based
Method in brief: (§1)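 Competitive displacement on membrane pellet sections from cells expressing each human sst subtype. The radioligand was [¹²⁵I]-[Leu⁸,D-Trp²²,Tyr²⁵]-somatostatin-28 at 15000 cpm/100 µL. Unlabeled compounds were tested from 0.1 to 1,000 nmol/L, with somatostatin-28 run in parallel over the same range. IC₅₀ was calculated from displacement.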

[2] = target: Somatostatin receptor type 2 (Homo sapiens, UniProt P30874); test: Displacement of [125I]-[Leu8, DTrp22, Tyr25]-somatostatin-28 from human recombinant sst2 receptor expressed in chinese hamster CCL39 cells; type: cell-based; method in brief: as §1
[3] = target: Somatostatin receptor type 3 (Homo sapiens, UniProt P32745); test: Displacement of [125I]-[Leu8, DTrp22, Tyr25]-somatostatin-28 from human recombinant sst3 receptor expressed in chinese hamster CCL39 cells; type: cell-based; method in brief: as §1
[4] = target: Somatostatin receptor type 4 (Homo sapiens, UniProt P31391); test: Displacement of [125I]-[Leu8, DTrp22, Tyr25]-somatostatin-28 from human recombinant sst4 receptor expressed in chinese hamster CCL39 cells; type: cell-based; method in brief: as §1
[5] = target: T1, Somatostatin receptor type 5 (Homo sapiens, UniProt P35346); test: Displacement of [125I]-[Leu8, DTrp22, Tyr25]-somatostatin-28 from human recombinant sst5 receptor expressed in chinese hamster CCL39 cells; type: cell-based; method in brief: as §1
[6] = target: T1, Somatostatin receptor type 5; test: Agonist activity at human recombinant sst5 receptor expressed in chinese hamster CCL39 cells assessed stimulation of [35S]GTP-gamma-S-binding; type: functional, cell-based
Method in brief: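 CCL-sst₅ cells grown in DMEM/Ham's F-12 (1:1) with 10% FBS, penicillin/streptomycin and 400 µg/mL G418 at 37 °C, 5% CO₂. Binding was run on 20 µm cryostat sections of membrane pellets. Sections were preincubated 10 min at room temperature in Tris-HCl buffer (pH 8.2) with BSA, bacitracin and MgCl₂. They then went 30 min in the same buffer plus 50 µM GDP.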

[7] = species: Homo sapiens; test: Selectivity for human recombinant sst5 receptor over human recombinant sst4 receptor

Chain of Somatostatin receptor type 2 (P30874 whole entry): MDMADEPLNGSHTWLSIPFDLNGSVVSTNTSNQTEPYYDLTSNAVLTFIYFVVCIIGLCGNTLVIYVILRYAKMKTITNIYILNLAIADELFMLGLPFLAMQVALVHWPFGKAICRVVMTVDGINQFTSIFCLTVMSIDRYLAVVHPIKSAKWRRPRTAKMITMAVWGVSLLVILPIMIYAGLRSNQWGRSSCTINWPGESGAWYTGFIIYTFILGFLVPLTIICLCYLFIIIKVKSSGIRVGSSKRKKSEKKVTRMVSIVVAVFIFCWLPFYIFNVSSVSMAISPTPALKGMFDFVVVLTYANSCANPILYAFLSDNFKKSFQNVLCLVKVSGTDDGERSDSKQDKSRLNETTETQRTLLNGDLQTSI
Chain of Somatostatin receptor type 4 (P31391 whole entry): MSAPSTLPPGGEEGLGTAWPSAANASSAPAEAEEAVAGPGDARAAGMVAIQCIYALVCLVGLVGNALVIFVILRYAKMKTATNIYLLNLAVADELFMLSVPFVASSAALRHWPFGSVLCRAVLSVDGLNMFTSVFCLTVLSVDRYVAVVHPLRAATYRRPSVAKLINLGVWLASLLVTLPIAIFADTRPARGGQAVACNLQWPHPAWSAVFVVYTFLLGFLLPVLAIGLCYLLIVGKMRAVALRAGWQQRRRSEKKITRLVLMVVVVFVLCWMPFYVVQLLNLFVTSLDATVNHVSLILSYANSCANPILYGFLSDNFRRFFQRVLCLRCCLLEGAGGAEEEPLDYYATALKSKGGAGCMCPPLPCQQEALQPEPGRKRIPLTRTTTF
T1 sequence (P35346 whole entry): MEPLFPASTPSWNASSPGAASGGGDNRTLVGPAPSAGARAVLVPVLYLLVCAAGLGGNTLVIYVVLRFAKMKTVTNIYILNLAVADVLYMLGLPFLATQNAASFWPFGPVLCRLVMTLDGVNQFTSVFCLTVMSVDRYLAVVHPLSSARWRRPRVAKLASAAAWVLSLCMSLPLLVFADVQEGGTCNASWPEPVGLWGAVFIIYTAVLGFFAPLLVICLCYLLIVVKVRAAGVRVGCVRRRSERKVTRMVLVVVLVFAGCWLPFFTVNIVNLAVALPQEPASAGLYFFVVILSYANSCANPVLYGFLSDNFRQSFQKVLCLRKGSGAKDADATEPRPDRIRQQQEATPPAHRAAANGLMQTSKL
Chain of Somatostatin receptor type 3 (P32745 whole entry): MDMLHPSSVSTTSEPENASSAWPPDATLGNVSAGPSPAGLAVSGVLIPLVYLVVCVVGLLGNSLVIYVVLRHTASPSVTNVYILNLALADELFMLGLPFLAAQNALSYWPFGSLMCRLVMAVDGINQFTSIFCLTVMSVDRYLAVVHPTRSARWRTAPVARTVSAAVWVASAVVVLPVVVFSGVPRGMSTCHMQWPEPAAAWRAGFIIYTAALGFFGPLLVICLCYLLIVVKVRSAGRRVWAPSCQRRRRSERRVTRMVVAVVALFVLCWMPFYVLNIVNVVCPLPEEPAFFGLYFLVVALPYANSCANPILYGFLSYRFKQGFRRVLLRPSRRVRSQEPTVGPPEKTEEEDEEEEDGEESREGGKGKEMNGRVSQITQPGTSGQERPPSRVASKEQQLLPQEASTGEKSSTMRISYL
Chain of Somatostatin receptor type 1 (P30872 whole entry): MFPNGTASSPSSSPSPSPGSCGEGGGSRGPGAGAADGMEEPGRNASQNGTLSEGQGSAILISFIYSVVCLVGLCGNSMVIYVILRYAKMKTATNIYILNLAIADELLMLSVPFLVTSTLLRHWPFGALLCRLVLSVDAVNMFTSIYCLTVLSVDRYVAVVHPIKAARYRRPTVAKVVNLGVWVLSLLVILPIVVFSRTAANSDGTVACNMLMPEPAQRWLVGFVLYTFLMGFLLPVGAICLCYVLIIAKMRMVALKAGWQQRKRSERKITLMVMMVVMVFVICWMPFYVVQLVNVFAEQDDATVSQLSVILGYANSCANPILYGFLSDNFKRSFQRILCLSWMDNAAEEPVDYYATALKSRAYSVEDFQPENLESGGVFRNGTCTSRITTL

| Compound | IC50 [1] [µM] | IC50 [2] [µM] | IC50 [3] [µM] | IC50 [4] [µM] | IC50 [5] [µM] | Activity [6] | fold change (FC) [7] |
| --- | --- | --- | --- | --- | --- | --- | --- |
| NCCCC[C@@H](C(=O)NCc1cccc2ccccc12)N1Cc2[nH]c3ccccc3c2C[C@@H](NC(=O)Cc2ccccc2)C1=O | 0.387 | 0.215 | 0.105 | 0.017 | 0.0035 | – | – |
| NCCCC[C@@H](C(=O)NCc1ccccc1)N1Cc2[nH]c3ccccc3c2C[C@@H](NC(=O)c2ccc(-c3ccccc3)cc2)C1=O | > 1 | 0.012 | 0.054 | 0.161 | 0.016 | – | – |
| C[C@@H](NC(=O)[C@H](CCCCN)N1Cc2[nH]c3ccccc3c2C[C@@H](NC(=O)Cc2ccccc2)C1=O)c1ccccc1 | 0.63 | 0.77 | 0.403 | 0.014 | 0.05 | – | – |
| NCCCC[C@H](C(=O)NCc1ccccc1)N1Cc2[nH]c3ccccc3c2C[C@@H](NC(=O)Cc2ccccc2)C1=O | > 1 | > 1 | 0.91 | 0.056 | 0.025 | – | – |
| CC(=O)N[C@@H]1Cc2c([nH]c3ccccc23)CN([C@@H](CCCCN)C(=O)NCc2ccccc2)C1=O | 0.253 | 0.292 | > 1 | 0.007 | 0.005 | – | – |
| C[C@@H](O)[C@@H](CO)NC(=O)[C@@H]1C/C=C/C[C@H](NC(=O)[C@H](N)Cc2ccccc2)C(=O)N[C@@H](Cc2ccccc2)C(=O)N[C@H](Cc2c[nH]c3ccccc23)C(=O)N[C@@H](CCCCN)C(=O)N[C@@H](Cc2ccc(OCc3ccccc3)cc2)C(=O)N1 | – | – | – | – | 0.012 | – | 24 |
| NCCCC[C@@H](C(=O)NCc1ccccc1)N1Cc2[nH]c3ccccc3c2C[C@@H](NC(=O)C(c2ccccc2)c2ccccc2)C1=O | 0.247 | 0.242 | > 0.5 | 0.014 | 0.0088 | – | – |
| NCCCC[C@@H](C(=O)NCc1ccccc1)N1Cc2[nH]c3ccccc3c2C[C@@H](NC(=O)N2CCN(S(=O)(=O)c3ccccc3)CC2)C1=O | 0.372 | 0.0042 | 0.26 | 0.059 | 0.0035 | – | – |
| NCCCC[C@@H](C(=O)NCc1ccccc1)N1Cc2[nH]c3ccccc3c2C[C@@H](NC(=O)c2ccc(Cl)cc2)C1=O | 0.038 | 0.022 | 0.162 | 0.0023 | 0.0037 | – | – |
| COC(=O)[C@H](CCCCN)N1Cc2[nH]c3ccccc3c2C[C@@H](NC(=O)Cc2ccccc2)C1=O | 0.962 | 0.29 | 0.4 | 0.0024 | 0.013 | – | – |
| CS(=O)(=O)N1CC2(CCN(C(=O)N[C@@H]3Cc4c([nH]c5ccccc45)CN([C@@H](CCCCN)C(=O)NCc4ccccc4)C3=O)CC2)c2ccccc21 | 0.837 | 0.327 | 0.316 | 0.0021 | 0.008 | – | – |
| C[C@H](NC(=O)[C@H](CCCCN)N1Cc2[nH]c3ccccc3c2C[C@@H](NC(=O)Cc2ccccc2)C1=O)c1ccccc1 | 0.183 | 0.452 | 0.3 | 0.001 | 0.0032 | – | – |
| NCCCC[C@@H](C(=O)NCc1ccccc1)N1Cc2[nH]c3ccccc3c2C[C@@H](NC(=O)CCc2ccccc2)C1=O | 0.054 | 0.01 | 0.153 | 0.0081 | 0.0034 | – | – |
| CC(C)[C@@H]1NC(=O)[C@H](CCCCN)NC(=O)[C@H](Cc2c[nH]c3ccccc23)NC(=O)[C@H](Cc2ccc(O)cc2)NC(=O)[C@H](Cc2ccccc2)NCCNC(=O)CCCN([C@@H](Cc2ccccc2)C(=O)N[C@H](C(N)=O)[C@@H](C)O)C1=O (H-[N(2-aminoethyl)Phe]YWKV[Phe(Nα-(CH2)3CO)]T-NH2; lactam 1-6) | – | – | – | – | – | – | 24 |

More lines, in order of falling IC50 [5], values ahead:

| IC50 [1] [µM] | IC50 [2] [µM] | IC50 [3] [µM] | IC50 [4] [µM] | IC50 [5] [µM] | Activity [6] | fold change (FC) [7] | Compound |
| --- | --- | --- | --- | --- | --- | --- | --- |
| 0.379 | 0.0021 | 0.0091 | 0.035 | 0.0029 | – | – | NCCCC[C@@H](C(=O)NCc1ccccc1)N1Cc2[nH]c3ccccc3c2C[C@@H](NC(=O)N2CCC3(CCc4ccccc43)CC2)C1=O |
| 0.027 | 0.103 | 0.182 | 0.0013 | 0.0018 | – | – | NCCCC[C@@H](C(=O)NCc1ccccc1)N1Cc2[nH]c3ccccc3c2C[C@@H](NC(=O)c2ccccc2)C1=O |
| 0.089 | 0.0021 | 0.119 | 0.0069 | 0.0014 | – | – | NCCCC[C@@H](C(=O)NCc1ccccc1)N1Cc2[nH]c3ccccc3c2C[C@@H](NC(=O)C2CCN(C(=O)c3ccccc3)CC2)C1=O |
| 0.076 | 0.00073 | 0.0039 | 0.0044 | 0.00086 | – | – | NCCCC[C@@H](C(=O)NCc1ccccc1)N1Cc2[nH]c3ccccc3c2C[C@@H](NC(=O)N2CCC(n3c(=O)[nH]c4ccccc43)CC2)C1=O |
| 0.075 | 0.183 | 0.05 | 0.0024 | 0.0006 | Active | – | NCCCC[C@@H](C(=O)NCCc1ccccc1)N1Cc2[nH]c3ccccc3c2C[C@@H](NC(=O)Cc2ccccc2)C1=O |
| 0.105 | > 1 | 0.515 | 0.007 | 0.00056 | Active | 10 | CC(=O)N[C@@H]1Cc2c([nH]c3ccccc23)CN([C@@H](CCCCN)C(=O)NCCc2ccccc2)C1=O |
| – | – | – | – | 0.0004 | – | – | C[C@H](N)COC(=O)[C@@H](CCCCN)NC(=O)Cc1c(-c2ccc3ccccc3c2)[nH]c2c1ccc1ccccc12 |
| – | – | – | – | 0.0003 | – | 200 | NCc1cccc(C[C@@H]2O[C@@H](CC(=O)NCc3ccccc3F)C(=O)N(Cc3ccc(-c4ccccc4)cc3)c3ccccc32)c1 |

From ChEMBL document CHEMBL1139341 (J Med Chem, 2009)
